Values after ≈ are worked out from the molar mass of the structure shown.
Assays:
[1] = Ratio of ED50 value evaluated in Streptococcus pyogenes by po to sc administration; assay type: functional
Summary of the method: (§1)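 Oral/subcutaneous effective-dose ratio. Both routes were dosed in random-sex ICR mice of 19–21 g at 1 and 5 h after an intraperitoneal challenge of 50–500 LD50 from a frozen organism pool. Each route used five 2-fold dilution levels with eight mice per level, and the po value was divided by the sc value.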

[2] = Ratio of ED50 value evaluated in Staphylococcus aureus by po to sc administration; assay type: functional; summary of the method: as §1
Streptococcus pneumoniae [3] = test: Efficacy against mouse infections caused by S. Pneumoniae measured as Minimum inhibitory concentration
Streptococcus pneumoniae [4] = test: Minimum inhibitory concentration against Streptococcus pneumoniae; assay type: functional
Summary of the method: (§2)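 Agar dilution MIC in μg/mL. […] Organisms not run are marked not tested.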

[5] = Ratio of ED50 value evaluated in Streptococcus pneumoniae by po to sc administration; assay type: functional; summary of the method: as §1
Salmonella typhi [6] = test: Minimum inhibitory concentration against Salmonella typhi; assay type: functional, Salmonella enterica subsp. enterica serovar Typhi; details: Salmonella enterica
Staphylococcus aureus [7] = test: Efficacy against mouse infections caused by Staphylococcus aureus measured as Minimum inhibitory concentration
Klebsiella aerogenes = test: Minimum inhibitory concentration against Enterobacter aerogenes; assay type: functional; summary of the method: as §2
Mus musculus [8] = test: (§3) Effective dose administered subcutaneously (sc) to 19-21-g random sex ICR mice at 1 hr and 5 hr intervals after intraperitoneal administration of Streptococcus pyogenes; assay type: functional
Summary of the method: (§4)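 Mouse protection: random-sex ICR mice, 19–21 g, challenged intraperitoneally from a frozen organism pool giving 50–500 LD50 per challenge dose. Drug given sc or po at 1 and 5 h post-infection. Five 2-fold dilution levels per compound, eight mice per dilution.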

Staphylococcus aureus [9] = test: Minimum inhibitory concentration against Staphylococcus aureus; assay type: functional; summary of the method: as §2
Klebsiella pneumoniae [10] = test: Minimum inhibitory concentration against Klebsiella pneumoniae; assay type: functional; summary of the method: as §2
Streptococcus pyogenes [11] = test: Minimum inhibitory concentration against Streptococcus pyogenes; assay type: functional; summary of the method: as §2
Haemophilus influenzae [12] = test: (§5) Minimum inhibitory concentration against Haemophilus influenzae; assay type: functional; summary of the method: as §2
Streptococcus pyogenes [13] = test: Efficacy against mouse infections caused by Streptococcus pyogenes measured as Minimum inhibitory concentration
Salmonella typhi [14] = test: Minimum inhibitory concentration by agar dilution method against Salmonella typhi; assay type: functional, Salmonella enterica subsp. enterica serovar Typhi; details: Salmonella enterica
Mus musculus [15] = test: (§6) Effective dose administered orally (po) to 19-21-g random sex ICR mice at 1 hr and 5 hr intervals after intraperitoneal Staphylococcus aureus; assay type: functional; summary of the method: as §4
Mus musculus [16] = test: (§7) Effective dose administered orally (po) to 19-21-g random sex ICR mice at 1 hr and 5 hr intervals after intraperitoneal Streptococcus pyogenes; assay type: functional; summary of the method: as §4
Mus musculus [17] = test: (§8) Effective dose administered subcutaneously (sc) to 19-21-g random sex ICR mice at 1 hr and 5 hr intervals after intraperitoneal administration of Staphylococcus aureus; assay type: functional; summary of the method: as §4
Mus musculus [18] = test: (§9) Effective dose administered subcutaneously (sc) to 19-21-g random sex ICR mice at 1 hr and 5 hr intervals after intraperitoneal administration of Streptococcus pneumoniae; assay type: functional; summary of the method: as §4
Haemophilus influenzae [19] = test: as §5; assay type: functional; summary of the method: as §2; remark: listed apart in the source
Mus musculus [20] = test: (§10) Effective dose administered orally (po) to 19-21-g random sex ICR mice at 1 hr and 5 hr intervals after intraperitoneal administration of Streptococcus pneumoniae; assay type: functional; summary of the method: as §4
Escherichia coli = test: Minimum inhibitory concentration against Escherichia coli; assay type: functional; summary of the method: as §2
Streptococcus pyogenes [21] = test: as §3; assay type: functional; summary of the method: as §4
Staphylococcus aureus [22] = test: Efficacy against mouse infections caused by Staphylococcus aureus measured as Minimum inhibitory concentration; assay type: functional
Staphylococcus aureus [23] = test: as §6; assay type: functional; summary of the method: as §4
Streptococcus pneumoniae [24] = test: Efficacy against mouse infections caused by S. Pneumoniae measured as Minimum inhibitory concentration; assay type: functional
Streptococcus pyogenes [25] = test: as §7; assay type: functional; summary of the method: as §4
Staphylococcus aureus [26] = test: as §8; assay type: functional; summary of the method: as §4
Streptococcus pneumoniae [27] = test: as §9; assay type: functional; summary of the method: as §4
Streptococcus pyogenes [28] = test: Efficacy against mouse infections caused by Streptococcus pyogenes measured as Minimum inhibitory concentration; assay type: functional
Klebsiella pneumoniae [29] = test: Minimum inhibitory concentration by agar dilution method against Klebsiella pneumoniae; assay type: functional; summary of the method: as §2
Streptococcus pneumoniae [30] = test: as §10; assay type: functional; summary of the method: as §4
Haemophilus influenzae [31] = test: Minimum inhibitory concentration by agar dilution method against Haemophilus influenzae (beta lactamase(-)); assay type: functional; summary of the method: as §2
Haemophilus influenzae [32] = test: Minimum inhibitory concentration by agar dilution method against Haemophilus influenzae (beta lactamase(-); assay type: functional; summary of the method: as §2
Haemophilus influenzae [33] = test: Minimum inhibitory concentration by agar dilution method against (beta lactamase(+); assay type: functional; summary of the method: as §2
Mus musculus [34] = test: Effective dose administered orally (po) to 19-21-g random sex ICR mice at 1 hr and 5 hr intervals after intraperitoneal Streptococcus pneumoniae; assay type: functional; summary of the method: as §4

Compound | Ratio [1] | Ratio [2] | MIC (Streptococcus pneumoniae [3]) [µg/mL] | MIC (Streptococcus pneumoniae [4]) [µg/mL] | Ratio [5] | MIC (Salmonella typhi [6]) [µg/mL] | MIC (Klebsiella aerogenes) [µg/mL] | MIC (Staphylococcus aureus [9]) [µg/mL] | MIC (Klebsiella pneumoniae [10]) [µg/mL] | MIC (Streptococcus pyogenes [11]) [µg/mL] | MIC (Haemophilus influenzae [12]) [µg/mL] | ED50 (Mus musculus [15]) [mg/kg] | MIC (Escherichia coli) [µg/mL] | other results
Nc1nc(CC(=O)N[C@@H]2C(=O)N3C(C(=O)O)=C(Cl)CS[C@H]23)cs1 | 0.7 | 4.5 | 0.5 (≈ 1.33 µM) | 0.25 (≈ 0.667 µM) | 1.4 | 0.25 (≈ 0.667 µM) |  |  |  |  |  |  |  | 
O=C(Cc1csc2ccccc12)N[C@@H]1C(=O)N2C(C(=O)O)=C(Cl)CS[C@H]12 | 1.4 | 2.4 |  |  | 2.4 | 128 (≈ 313 µM) |  |  |  |  |  |  |  | 
O=C(CSc1cc(Cl)ccc1Cl)N[C@@H]1C(=O)N2C(C(=O)O)=C(Cl)CS[C@H]12 | 2.6 | 5.9 | 0.015 (≈ 0.0331 µM) | < 0.008 |  |  | > 128 | 0.03 (≈ 0.0661 µM) | 32 (≈ 70.5 µM) | < 0.008 | 1 (≈ 2.2 µM) | 7.7 | 32 (≈ 70.5 µM) | MIC (Staphylococcus aureus [7]): 0.03 µg/mL (≈ 0.0661 µM); ED50 (Mus musculus [8]): 2.8 mg/kg; MIC (Streptococcus pyogenes [13]): 0.125 µg/mL (≈ 0.275 µM); MIC (Salmonella typhi [14]): 64 µg/mL (≈ 141 µM); ED50 (Mus musculus [16]): 7.2 mg/kg; ED50 (Mus musculus [17]): 1.3 mg/kg; ED50 (Mus musculus [18]): 6.3 mg/kg; MIC (Haemophilus influenzae [19]): 1 µg/mL (≈ 2.2 µM); ED50 (Mus musculus [20]): > 25 mg/kg
COC1=C(C(=O)O)N2C(=O)[C@@H](NC(=O)Cc3csc4ccccc34)[C@H]2SC1 |  | 2 |  | 0.5 (≈ 1.24 µM) |  | > 128 | > 128 | 0.25 (≈ 0.618 µM) |  | 0.25 (≈ 0.618 µM) | 0.5 (≈ 1.24 µM) |  | > 128 | ED50 (Streptococcus pyogenes [21]): > 10 mg/kg; MIC (Staphylococcus aureus [22]): 0.5 µg/mL (≈ 1.24 µM); ED50 (Staphylococcus aureus [23]): 2.8 mg/kg; MIC (Streptococcus pneumoniae [24]): 0.5 µg/mL (≈ 1.24 µM); ED50 (Streptococcus pyogenes [25]): > 10 mg/kg; ED50 (Staphylococcus aureus [26]): 1.4 mg/kg; ED50 (Streptococcus pneumoniae [27]): > 10 mg/kg; MIC (Streptococcus pyogenes [28]): 0.25 µg/mL (≈ 0.618 µM); MIC (Klebsiella pneumoniae [29]): > 128 µg/mL; ED50 (Streptococcus pneumoniae [30]): > 10 mg/kg; MIC (Haemophilus influenzae [31]): 8 µg/mL (≈ 19.8 µM)
Nc1nc(CC(=O)N[C@@H]2C(=O)N3C(C(=O)O)=C(Cl)CS[C@H]23)c(-c2ccccc2)s1 |  |  |  | 0.03 (≈ 0.0665 µM) |  | > 128 | > 128 | 0.03 (≈ 0.0665 µM) | > 128 | 0.03 (≈ 0.0665 µM) |  |  | > 128 | MIC (Haemophilus influenzae [32]): 16 µg/mL (≈ 35.5 µM); MIC (Haemophilus influenzae [33]): 16 µg/mL (≈ 35.5 µM)
CC1(C)S[C@@H]2[C@H](NC(=O)COc3ccccc3)C(=O)N2[C@H]1C(=O)O [PENICILLIN V] | 3.9 | 11 |  |  | 1.1 |  |  |  |  |  |  | 0.46 |  | ED50 (Mus musculus [34]): 2.3 mg/kg

From ChEMBL document CHEMBL1123986, “Oral absorption of cephalosporin antibiotics. 2. Expanded structure-activity relationships of 7-(arylacetamido)-3-substituted cephalosporins” (1988)
